Out of some 320,000 compounds screened, about 310 (0.097%) were called active. This is one part of a sample in which actives are shown more often than they occur.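 Rule for the calls: active = mean replicate activation of at least 60% and every replicate at or above 60%; inconclusive = mean or all-replicate condition met, but not both; inactive = mean below 60% and not all replicates reaching 60%.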
assay: activators of SR-BI mediated DiI-HDL uptake, primary screen, ldlA[mSR-BI] CHO cells, DiI fluorescence (AID 504775); settings: 3 h, at 12.5 µM, hits give high values, 100 = double the neutral-control signal;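 note: 0% = median plate neutral-control signal and 100% = twice that signal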
Method in brief: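 Test system: SR-BI-overexpressing, LDLR-lacking CHO cells; Also added: labelled HDL, 10 µg/mL; Measured by: bottom-read cell fluorescence after medium removal, ex 550/em 595 nm; Timing: 3 h uptake period with compound, 37 °C; Buffer or medium: F12, 0.5% BSA, 25 mM HEPES; Doses: single compound concentration, delivered by pin transfer.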

activation, active:
CC1CCC(NC(=O)CN(C)S(=O)(=O)c2ccc3c(c2)c(=O)n(C)c(=O)n3C)CC1 (centres undefined) 246%
Cc1ccc2c(c1)NC(=O)[C@@]1(C)[C@@H](c3ccccc3)[C@H]3COc4ccc(Cl)cc4[C@@H]3N1C2=O 138%
COc1ccc(C(C(=O)NC2CCCCC2)N(C(=O)CCl)c2ccccc2Cl)cc1 (centres undefined) 88.3%
O=C(NC(=O)N1CCOCC1)c1ccccc1 67.4%

activation, inactive:
CC(=O)OCC(=O)C1(O)CCC2C3CC(C)C4=CC(=O)CCC4(C)C3C(O)CC21C (centres undefined) -0.166%
CC1=CC(=NNS(=O)(=O)c2ccc([N+](=O)[O-])cc2)CC(C)(C)C1 27.7%
O=C(NNC(=O)c1ccc2ccccc2c1)c1ccc(Cl)cc1 17.1%
COc1cc(C(=O)CCc2ccc3c(c2)OCO3)cc(OC)c1OC -43.2%
COc1cccc2oc(CCc3ccccc3)cc(=O)c12 4.54%
O=C(Nc1c(Br)cc2c(c1Br)Cc1cc([N+](=O)[O-])ccc1-2)C(Cl)Cl -60.9%
COC1=NC2=NCCN2C(OC)=N1 7.98%
O=c1[nH]c(=S)[nH]c(O)c1/C=C1\C=Nc2ccccc21 12.1%
CC(C)(C)C(=O)Nc1cccc(-c2ccc[nH]2)n1 5.41%
COc1cc(/C=C/CNC[C@H]2O[C@@H](n3cnc(C(N)=O)n3)[C@H](O)[C@@H]2O)ccc1O 8.13%
CCN(CC)CCCC(C)n1c2nc(=O)[nH]c(=O)c-2nc2cc(Cl)ccc21 (centres undefined) -9.91%
Cc1ccc(S(=O)(=O)N2CCC(C(=O)N3CCCCCCC3)CC2)cc1 -7.71%
O=C(NN=CC=Cc1ccccc1)C(O)C(O)C(=O)NN=CC=Cc1ccccc1 (centres undefined) -3.92%
COc1ccc(NS(=O)(=O)c2ccc(N3CCOCC3)c(NC(=O)/C=C/C(=O)O)c2)cc1 22.2%
COc1cccc(-c2sc3ccc(OC)cc3c2-c2ccc(OCCN3CCCCC3)cc2)c1 -2.84%
Cc1cc([N+](=O)[O-])c(=O)[nH]c1C 9.21%
Cc1nc(N)nc(Cl)c1CCC1OCCO1 19.5%
CC(C)C(c1nnnn1C1CCCCC1)N1CCN(C(=O)c2ccco2)CC1 (centres undefined) 4.65%
O=C(NN=Cc1ccccc1O)NN=Cc1ccccc1O -79.8%
O=[N+]([O-])c1ccc(COc2ccccc2CN2CCOCC2)cc1 19.3%
C#CCOCCOCCOCCNc1nc(N2CCOCC2)nc(N2CCN(C(=O)[C@H](Cc3ccc(O)cc3)n3cc(CCO)nn3)CC2)n1 15.4%
NN=C(NN=Cc1ccccc1)c1ccccc1 1.04%
Cc1ccc(C)c(S(=O)(=O)N(C)c2ccc(OC(=O)C3CCN(C(=O)c4ccc(F)cc4)CC3)cc2)c1 -12.3%
CCN(CC)S(=O)(=O)c1cccc(NC(=O)c2ccc(S(=O)(=O)N3CCCC3)cc2)c1 -41.2%
O=[N+]([O-])c1ccc(N=NNc2ccc([N+](=O)[O-])cc2)cc1 5.77%
COc1ccc(CCC(=O)Nc2ccc(Cl)c(S(=O)(=O)N3CCOCC3)c2)cc1OC -60.3%
COc1ccc(S(=O)(=O)N2CCC(C(=O)N3CCOCC3)CC2)cc1OC 0.407%
COc1ccc(C(CNC(=O)c2cc(S(=O)(=O)Nc3cccc(C)c3)ccc2C)N2CCCC2)cc1 (centres undefined) 21%
NS(=O)(=O)c1ccc(NC(=O)COC(=O)c2ccco2)cc1 -5.86%
O=C(NCCc1ccccc1)c1c[nH]c2ccc(F)cc2c1=O -17.9%

— PubChem BioAssay AID504775 (Broad Institute, 2011)
